Screening results from PubChem.
A selection: hits, their analogues and other compounds. The true share with any hit is near 1.3%.
PAD4 inh = blocks human protein arginine deiminase 4 | recombinant PAD4, RCA probe fluorescence polarization | inhibition, % at 6.36 µM | 330,000 compounds, 0.41% hits | AID 485272;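 active = percent inhibition above a cutoff equal to the mean of all tested compounds plus 3 SD, cut at about 15% in these data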;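 also: 0% = PAD4 with RCA probe and DMSO and 100% = probe without PAD4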
Fam108B counter = Fam108B inhibition, counter-screen for RBBP9 inhibitors | recombinant Fam108B, FP-Rh probe fluorescence polarization | inhibition, % at 9.51 µM | 300,000 compounds, 0.33% hits | AID 1947;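 active = inhibition above the screen mean inhibition plus 3 SD, computed separately per campaign, cut at about 18% in these data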;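 also: inhibitors lower polarization as less probe binds the enzyme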
RBBP9 inh = human RBBP9 hydrolase inhibition | AID 1515 | 220,000 compounds, 0.2% hits | O75884 | recombinant RBBP9, FP-Rh probe fluorescence polarization | inhibition, % at 7.94 µM;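 active = inhibition above the campaign mean of all tested compounds plus 3 SD, cut at about 14% in these data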;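 also: plate controls were DMSO wells with RBBP9 for no effect and wells lacking RBBP9 protein for full effect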
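Measured by – fluorescence polarization · Test system – RBBP9 protein · Input – 2.5 µM RBBP9 dispensing solution, before mixing · Measure – percent inhibition from mP, scaled between DMSO and no-protein wells · Benchmarks – DMSO-treated enzyme wells and wells lacking RBBP9 · Times – preincubation 30 min plus labeling 45 min at 25 °C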
LYPLA2 inh = blocks human lysophospholipase 2, a PME1 counter-screen; O95372; recombinant LYPLA2, FP-Rh probe fluorescence polarization; inhibition, % at 5.9 µM; 320,000 compounds, 0.38% hits; AID 2177;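 active = inhibition above the screen-wide mean plus 3 SD, limit set per campaign, cut at about 26% in these data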;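 also: 0% = LYPLA2 with DMSO and 100% = wells lacking LYPLA2 enzyme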
PME-1 primary = PME-1 (human) inhibition; Q9Y570; recombinant PME-1, FP-Rh probe fluorescence polarization; inhibition, % at 5.9 µM; 320,000 compounds, 0.53% hits; AID 2130;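 active = inhibition above the campaign mean of all compounds plus 3 SD, cut at about 26% in these data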;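 also: competitive labeling of PME-1 active site by serine hydrolase directed probe; 0% = PME-1 with DMSO and 100% = wells lacking PME-1 enzyme; inhibitors block probe labeling so polarization falls and inhibition rises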
Target sequence (Q9Y570 whole entry, looked up): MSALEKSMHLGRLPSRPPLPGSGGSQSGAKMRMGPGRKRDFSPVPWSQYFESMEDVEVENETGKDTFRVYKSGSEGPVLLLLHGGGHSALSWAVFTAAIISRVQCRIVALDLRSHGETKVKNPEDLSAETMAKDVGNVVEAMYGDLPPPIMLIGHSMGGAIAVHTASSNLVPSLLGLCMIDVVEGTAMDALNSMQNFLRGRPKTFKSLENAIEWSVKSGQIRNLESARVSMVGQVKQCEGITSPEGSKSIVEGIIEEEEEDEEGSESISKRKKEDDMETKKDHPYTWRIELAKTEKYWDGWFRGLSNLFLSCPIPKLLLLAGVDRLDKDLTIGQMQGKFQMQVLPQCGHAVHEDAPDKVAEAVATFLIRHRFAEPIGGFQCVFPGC
LYPLA1 inh = blocks human lysophospholipase 1, a PME1 counter-screen. O75608. inhibition, % at 5.9 µM. 320,000 compounds, 0.16% hits. recombinant LYPLA1, FP-Rh probe fluorescence polarization;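 active = inhibition above the mean of all tested compounds plus 3 SD, set per campaign, cut at about 14% in these data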;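 also: inhibitors block serine hydrolase probe labeling of LYPLA1 so polarization falls; 0% = enzyme with DMSO and 100% = wells lacking LYPLA1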
Fam108b confirm = Fam108b (mouse) hydrolase inhibition, confirmation assay; inhibition, % at 9.51 µM; 930 compounds, 44% hits; shares compounds with Fam108B counter; AID 1978; recombinant Fam108b, FP-Rh probe fluorescence polarization;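 active = inhibition above a limit from the primary screen, the mean over all compounds plus 3 SD, cut at about 19% in these data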;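 also: 0% = median of active Fam108b wells and 100% = catalytically dead S170A mutant; inhibitors free the probe so polarization falls as inhibition rises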
Fam108b inh = mouse ABHD17B inhibition. shares compounds with Fam108B counter. recombinant Fam108b, gel-based ABPP, fluorophosphonate probe. inhibition, % at 20 µM. 260 compounds, 44% hits. AID 588649; in the data active = inhibition above about 40%
* marks the source's active call; other numbers are inactive results.

COc1cc(/C=C2/C(=O)c3cccc([N+](=O)[O-])c3C2=O)c(Br)cc1O was read as PAD4 inh -6.2, Fam108B counter 26.7*, RBBP9 inh 2.8, LYPLA2 inh 4.4, PME-1 primary 31.7*, LYPLA1 inh 1.2, Fam108b confirm 40.1* and Fam108b inh 45.0*.
COc1ccc(N/N=C(\C=N\O)C(=O)c2ccc(OC)cc2)cc1 was read as PAD4 inh 0.8, Fam108B counter 47.2*, RBBP9 inh -1.7, LYPLA2 inh 15.7, PME-1 primary 57.4*, LYPLA1 inh 5.4 and Fam108b confirm 42.3*.
`O=c1cc(-c2ccc(O)c(-c3c(O)cc(O)c4c(=O)cc(-c5ccc(O)cc5)oc34)c2)oc2cc(O)cc(O)c12` gave PAD4 inh -3.7, Fam108B counter 44.1*, RBBP9 inh 6.8, LYPLA2 inh -34.7, PME-1 primary 4.9, LYPLA1 inh -21.5, Fam108b confirm 41.3* and Fam108b inh 75.0*.
O=C(NCCCN1CCN(c2cccc(Cl)c2)CC1)c1ccc(N2CCCC2=O)cc1 was read as PAD4 inh -5.0, Fam108B counter -3.0, RBBP9 inh -6.7, LYPLA2 inh 5.3, PME-1 primary -4.8 and LYPLA1 inh -0.9.
O=C(COc1ccccc1C(=O)N/N=C\c1ccc(O)c(O)c1)N/N=C/c1ccc(O)c(O)c1 was read as PAD4 inh 3.5, Fam108B counter 34.7*, RBBP9 inh -11.8, LYPLA2 inh -15.8, PME-1 primary 34.8*, LYPLA1 inh -12.3 and Fam108b confirm 2.5.
For Cc1cc(NC(=O)CCC(=O)N(Cc2ccccc2)C2(C(=O)NC3CCCCC3)CCCC2)no1 the results were PAD4 inh 0.8, Fam108B counter 0.6, RBBP9 inh -5.1, LYPLA2 inh -7.9, PME-1 primary 7.9 and LYPLA1 inh 0.2.
CCOc1cc(/C=N/NC(=O)c2ccccn2)ccc1OC(=O)c1cccs1 was read as PAD4 inh 0.8, Fam108B counter -6.1, LYPLA2 inh -1.7, PME-1 primary -1.1 and LYPLA1 inh -6.7.
COc1ccc(NC(=O)/C=N/O)cc1 was read as PAD4 inh -9.5, Fam108B counter 7.4, RBBP9 inh -4.8, LYPLA2 inh -1.1, PME-1 primary 5.2 and LYPLA1 inh 1.9.
For CCN(CC)S(=O)(=O)c1cc(NC(=O)COC(=O)c2sc3ccccc3c2Cl)ccc1C the results were PAD4 inh -5.3, Fam108B counter 42.6*, RBBP9 inh -5.5, LYPLA2 inh -5.3, PME-1 primary 7.7, LYPLA1 inh -3.2, Fam108b confirm 58.6* and Fam108b inh 90.0*.
For N#C/C(=N\Nc1ccc(S(=O)(=O)N2CCc3ccccc32)cc1)C(N)=S the results were PAD4 inh -9.5, Fam108B counter 21.5*, RBBP9 inh -1.1, LYPLA2 inh -11.4, PME-1 primary 11.7, LYPLA1 inh -9.9 and Fam108b confirm 27.0*.
COc1cccc(/C=N/NC(=O)c2oc3nc(-c4ccccc4)cc(-c4ccco4)c3c2N)c1 was read as PAD4 inh -3.5, Fam108B counter -0.1, RBBP9 inh 3.7, LYPLA2 inh -15.2, PME-1 primary 7.2 and LYPLA1 inh -10.9.
Screening O=C(COC(=O)C1CCN(c2ccc(C(F)(F)F)cn2)CC1)Nc1ccc(F)cc1[N+](=O)[O-] returned PAD4 inh 1.9, Fam108B counter 0.7, LYPLA2 inh -1.7, PME-1 primary 1.7 and LYPLA1 inh -0.3.
For O=C(Cn1ncn2c(cc3sccc32)c1=O)NC1CCCC1 the results were PAD4 inh 2.7, Fam108B counter 0.8, LYPLA2 inh 8.1, PME-1 primary -4.4 and LYPLA1 inh -1.9.
For O=C/C=C/c1c(-c2ccccc2)cc2oc3ccccc3cc1-2 the results were PAD4 inh -8.5, Fam108B counter 27.4*, LYPLA2 inh -6.0, PME-1 primary 6.2, LYPLA1 inh 1.6 and Fam108b confirm -12.4.
